Source: PubChem BioAssay (several laboratories)
HCT116 bCat-KO – beta-catenin-lacking colon tumor cell growth suppression. viability, % at 10 µM. HCT116 beta-catenin knockout viability, CellTiter-Glo, 60 h; stronger effect = lower value. 1.5% of 140,000 active;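 active = viability at or under a set limit, the compound median less 4 SD, cut at about 6% in these data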;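 also: 0% = Hyamine 1622 control at 20 µM and 100% = untreated cell control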
HCT116 PTEN-null – growth suppressors of cells with PTEN tumor suppressor deletion; viability, % at 10 µM; 1.2% of 140,000 active; HCT116 PTEN-null viability, CellTiter-Glo, 60 h; stronger effect = lower value;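 active = viability at or below a set limit, 4 SD under the median of all tested compounds, cut at about 3.7% in these data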;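 also: PTEN knockout HCT116 line with beta catenin targeted HCT116 as companion control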
HUVEC prolif 384 – human endothelial cell proliferation inhibition. HUVEC proliferation, CellTiter-Glo luminescence, 72 h; stronger effect = lower value. viability, % at 10 µM (by protocol). 1.1% of 86,000 active. AID 648;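 active = viability at or below 30%; inactive = viability above 30%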;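 also: 100% = median luminescence of DMSO-only cell control wells on each plate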
H69AR inhibit – growth inhibitors of human H69AR lung tumor cells | H69AR lung tumor viability, ATP luminescence, 72 h; stronger effect = lower value | viability, % at 10 µM | 6% of 85,000 active | AID 598;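 active = viability at or below 40%; inactive = viability above 40%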;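 also: multidrug resistant small cell line overexpressing MRP-1 efflux transporter; 100% = mean luminescence of untreated control wells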
Fibroblast inh – blocks proliferation of human lung fibroblasts; LL 47 human lung fibroblast viability, ATP luminescence; stronger effect = lower value; viability, % at 10 µM; 1.1% of 85,000 active;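 active = viability at or below 50% in the single dose screen; inactive = viability above 50%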;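 also: compound exposure lasted 72 h before the ATP readout; 100% = median luminescence of untreated cell-only wells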
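Signal: luminescent ATP detection, CellTiter-Glo; assay system: LL 47 human lung fibroblasts; input: 1,150 cells/well; incubation: overnight cell rest, 72 h compound treatment at 37 °C; measure: % viability versus median cells-only luminescence; medium: IMEM growth medium with 15% fetal bovine serum; dosing: compound addition at 0.1% DMSO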
Candida biofilm – kills Candida albicans biofilms. C. albicans biofilm + clotrimazole, Alamar Blue. inhibition, % at 6 µM. 0.14% of 85,000 active;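 active = inhibition above 20%; inactive = inhibition below 20%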;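 also: preformed 24 hr biofilms exposed to compound for 48 hr; 0% = biofilm without compound and 100% = blank killed by clotrimazole plus chlorhexidine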
An asterisk follows results filed as active; · = not tested or not shown. The entries come from a sample that favours hits as a whole.

SMILES	HCT116 bCat-KO	HCT116 PTEN-null	HUVEC prolif 384	H69AR inhibit	Fibroblast inh	Candida biofilm
COC(=O)c1[nH]c2cc(C)ccc2c1NC(=O)CN1CCN(c2ccccc2OC)CC1	65	50	·	·	·	·
CCCC1=Nc2cc(C(=O)NCCCOC(C)C)ccc2Sc2ccccc21	18	20	43	16*	50	2
Cc1cc(Nc2ccc(Cl)cc2)n(-c2ccccc2)n1	51	56	83	95	54	-8
COc1cc(C2=NOC(C(=O)NCc3ccco3)C2)cc(OC)c1OC (stereo not given)	21	24	59	25*	62	7
Cc1ccc(S(=O)(=O)Nc2cc(C(=O)NCCN3CCCC3)ccc2N2CCCCC2)cc1	65	61	28*	78	90	11
CCOC(=O)c1c(NC(=O)CSc2nc3cc(Cl)ccc3c(=O)n2Cc2ccco2)sc(C(=O)N(C)C)c1C	58	11	·	·	·	·
CC(C)N1C/C(=C/c2ccsc2)C(=O)/C(=C/c2ccsc2)C1	2.6*	1.5*	·	·	·	·
CC(C)OC(=O)/C(=C\c1cccc2ccccc12)NC(=O)c1ccccc1	92	92	·	·	·	·
Cc1c(-n2cc(C(=O)c3cc(Br)ccc3O)cc(C#N)c2=O)c(=O)n(-c2ccccc2)n1C	77	77	·	·	·	·
O=C(Nc1ccccc1)N(CCc1ccncc1)C1CCCCC1	·	·	88	92	99	8
Cc1cc(Nc2cccc(Cl)n2)n(-c2ccccc2)n1	57	59	·	·	·	·
O=C(NC(=S)N1CCN(Cc2ccc3c(c2)OCO3)CC1)c1ccc(Cl)cc1	40	40	·	·	·	·
CCCn1c(CNc2ccccc2O)nc2ccccc21	53	48	100	27*	101	4
CC1CCN(S(=O)(=O)c2ccc3c(c2)C(=NO)c2cc(S(=O)(=O)N4CCC(C)CC4)ccc2-3)CC1	0.8*	1.2*	2.8*	0.9*	2.3*	3
COc1ccc(-n2nnnc2SCC(N)=O)cc1	91	96	93	94	88	6
N#CC1=C(N)NC(SCc2ccc(Cl)cc2)=C(C#N)C12CCCCC2	64	49	45	13*	85	-1
O=C(Nc1ccccc1)Nc1cc(Cl)cc(Cl)c1	2.0*	2.2*	28*	1.8*	54	-4
CC(NS(=O)(=O)c1ccc(Br)cc1)C(=O)NCCc1ccccc1 (stereo not given)	96	92	·	·	·	·
COc1ccc(OC)c(N(CC(=O)Nc2cccnc2)S(=O)(=O)c2ccc(C)cc2)c1	49	33	50	18*	59	5
CCCC1=Nc2cc(C(=O)NCCCOCC)ccc2Sc2ccccc21	20	12	38	33*	58	-5
CCC(=O)Oc1ccc(/C(CC)=C(\CC)c2ccc(OC(=O)CC)cc2)cc1	34	32	55	10*	70	11
Clc1ccc(Sc2cc(Cl)c(-c3ccccc3)nn2)cc1	88	76	·	·	·	·
CCOC(=O)C1=C(N)n2c(s/c(=C/c3ccccc3)c2=O)=C(C(=O)OCC)C1c1ccccc1 (stereo not given)	34	53	99	9.5*	66	4
CCOC(=O)CCCc1c[nH]c2ccccc12	105	99	86	93	105	4
Clc1cccc2c1Sc1ccccc1CC2N1CCNCC1 (stereo not given)	1.0*	0.8*	·	·	·	·
SMILES	HCT116 bCat-KO	HCT116 PTEN-null	HUVEC prolif 384	H69AR inhibit	Fibroblast inh	Candida biofilm
CCCc1ccc(Oc2cn[nH]c2-c2ccc(O)cc2O)cc1	64	63	61	29*	91	·
COc1cccc(C(=O)NCC(c2cccnc2)N2CCN(c3ccccc3OC)CC2)c1 (stereo not given)	75	70	·	·	·	·
Oc1cc2ccccc2cc1-c1n[nH]c(=S)o1	84	82	83	46	103	2
CCOC(=O)Cc1c[nH]c2ccccc12	98	87	80	90	84	7
CCCCN(CCCC)S(=O)(=O)c1ccc(C(=O)Nc2nnc(COC)o2)cc1	13	15	34	27*	67	-3
CCN(CC)S(=O)(=O)c1ccc(N2CCOCC2)c(NC(=O)Cc2cccc3ccccc23)c1	88	90	·	·	·	·
